Assay [1] deals with Fatty acid synthase (Homo sapiens) (UniProt P49327). The assay is described as follows: Inhibition of full length human FASN transfected in HeLa cell lysates at 10 uM using acetyl Co-A/malonyl Co-A as substrate preincubated with enzyme for 2 hrs followed by substrate addition measured after 10 mins in presence of NADPH by microplate reader analysis. Conditions: Lysate. Format: subcellular. The method, boiled down: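 Human FASN was made by in vitro translation from a FASN plasmid. Lysate was diluted 3:7 in 100 mM potassium phosphate, pH 6.5, 1 mM EDTA. It was preincubated with compound (10 µM final) for 2 h at 37 °C. Buffer containing acetyl-CoA (55 µM) and NADPH (330 µM) was added, then the reaction was started with malonyl-CoA (500 µM stock). A340 was read at 0 and 10 min; triplicates.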
Sequence of Fatty acid synthase (Homo sapiens) (P49327 whole entry, looked up): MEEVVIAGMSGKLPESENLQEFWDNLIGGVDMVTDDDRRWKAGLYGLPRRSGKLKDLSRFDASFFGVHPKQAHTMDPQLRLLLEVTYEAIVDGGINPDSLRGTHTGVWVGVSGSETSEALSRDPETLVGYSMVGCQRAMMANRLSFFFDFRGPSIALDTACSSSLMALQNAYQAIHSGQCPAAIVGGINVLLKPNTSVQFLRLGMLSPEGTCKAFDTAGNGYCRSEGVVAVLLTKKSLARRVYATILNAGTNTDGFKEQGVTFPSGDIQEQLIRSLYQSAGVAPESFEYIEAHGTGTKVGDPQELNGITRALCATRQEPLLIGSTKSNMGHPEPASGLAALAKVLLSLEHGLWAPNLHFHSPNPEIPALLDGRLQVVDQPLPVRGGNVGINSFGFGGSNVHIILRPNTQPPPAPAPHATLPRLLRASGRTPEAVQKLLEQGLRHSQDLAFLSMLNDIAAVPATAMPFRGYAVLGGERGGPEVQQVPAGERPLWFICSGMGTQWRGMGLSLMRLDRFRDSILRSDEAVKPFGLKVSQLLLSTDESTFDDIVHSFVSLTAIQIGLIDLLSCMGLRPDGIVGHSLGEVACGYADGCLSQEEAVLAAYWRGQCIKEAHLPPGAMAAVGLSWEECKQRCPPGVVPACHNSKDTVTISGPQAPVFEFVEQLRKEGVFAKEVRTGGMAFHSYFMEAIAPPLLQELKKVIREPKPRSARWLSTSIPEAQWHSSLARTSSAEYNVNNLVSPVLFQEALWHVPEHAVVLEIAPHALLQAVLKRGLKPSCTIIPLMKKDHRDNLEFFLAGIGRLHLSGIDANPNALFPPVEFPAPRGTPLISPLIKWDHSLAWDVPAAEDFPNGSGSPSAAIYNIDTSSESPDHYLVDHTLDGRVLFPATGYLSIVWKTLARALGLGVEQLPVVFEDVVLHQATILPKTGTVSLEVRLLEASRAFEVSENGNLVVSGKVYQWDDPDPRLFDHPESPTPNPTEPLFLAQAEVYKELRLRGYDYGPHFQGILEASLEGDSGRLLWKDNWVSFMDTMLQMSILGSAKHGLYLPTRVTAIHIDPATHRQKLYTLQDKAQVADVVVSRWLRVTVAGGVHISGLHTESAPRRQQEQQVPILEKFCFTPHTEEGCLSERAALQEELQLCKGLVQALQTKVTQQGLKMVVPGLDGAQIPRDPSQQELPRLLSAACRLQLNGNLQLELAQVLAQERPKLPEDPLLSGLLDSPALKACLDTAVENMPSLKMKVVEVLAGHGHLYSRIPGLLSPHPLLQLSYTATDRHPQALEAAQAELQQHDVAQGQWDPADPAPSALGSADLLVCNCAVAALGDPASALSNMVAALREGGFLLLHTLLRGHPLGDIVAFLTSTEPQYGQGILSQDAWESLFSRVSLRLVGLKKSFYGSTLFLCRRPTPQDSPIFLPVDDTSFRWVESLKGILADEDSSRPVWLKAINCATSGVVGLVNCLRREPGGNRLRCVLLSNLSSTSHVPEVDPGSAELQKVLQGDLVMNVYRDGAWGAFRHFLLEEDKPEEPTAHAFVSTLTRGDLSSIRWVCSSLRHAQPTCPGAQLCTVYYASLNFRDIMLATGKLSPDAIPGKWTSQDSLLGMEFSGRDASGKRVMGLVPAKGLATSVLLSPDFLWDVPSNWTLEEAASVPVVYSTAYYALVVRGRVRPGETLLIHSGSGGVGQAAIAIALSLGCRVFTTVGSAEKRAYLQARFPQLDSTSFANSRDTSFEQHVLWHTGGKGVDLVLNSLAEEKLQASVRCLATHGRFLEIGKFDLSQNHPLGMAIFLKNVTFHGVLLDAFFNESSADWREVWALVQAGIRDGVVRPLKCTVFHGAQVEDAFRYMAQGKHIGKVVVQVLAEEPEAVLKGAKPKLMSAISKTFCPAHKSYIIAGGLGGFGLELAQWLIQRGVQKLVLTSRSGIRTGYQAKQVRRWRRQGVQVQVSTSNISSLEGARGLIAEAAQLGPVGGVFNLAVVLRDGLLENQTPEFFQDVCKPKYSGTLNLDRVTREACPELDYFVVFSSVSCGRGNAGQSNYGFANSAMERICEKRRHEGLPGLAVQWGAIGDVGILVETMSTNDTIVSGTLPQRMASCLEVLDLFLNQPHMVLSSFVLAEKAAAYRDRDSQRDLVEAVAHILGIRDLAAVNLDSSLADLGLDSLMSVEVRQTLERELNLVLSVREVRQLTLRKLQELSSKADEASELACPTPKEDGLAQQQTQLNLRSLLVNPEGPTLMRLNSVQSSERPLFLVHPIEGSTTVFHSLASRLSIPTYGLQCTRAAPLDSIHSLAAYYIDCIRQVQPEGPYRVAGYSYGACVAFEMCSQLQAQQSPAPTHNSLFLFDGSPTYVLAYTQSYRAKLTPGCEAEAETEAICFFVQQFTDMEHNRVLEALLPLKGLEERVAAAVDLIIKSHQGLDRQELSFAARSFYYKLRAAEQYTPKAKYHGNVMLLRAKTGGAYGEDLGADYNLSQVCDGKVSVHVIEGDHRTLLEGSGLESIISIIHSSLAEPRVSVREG

The target is the same in assay [2]. The assay is described as follows: Inhibition of FASN in human PC9 cells harboring FASN expression and EGFR delE746-A750 mutant assessed as disruption of AKT/FASN positive feedback loop by measuring reduction in AKT expression at 1 uM after 48 hrs by Western immunoblot based densitometric assay relative to control. Type of assay: cell-based. The method, boiled down:
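PC-9 or H1703 cells were seeded at 8 × 10^5 per 100 mm dish and treated for 48 h at 1 or 5 µM (or 5, 50 and 100 µM). RIPA lysates were BCA-quantified and run on 8% SDS-PAGE, then transferred to PVDF. Blots were probed for FASN, AKT, phospho-AKT S473 and GAPDH and detected by ECL. Bands were quantified by densitometry and normalised to vehicle control.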

Active and inactive are the calls of the source. The calls are words filed in the database; no cut-off is given here.

Regarding `O=C(Oc1ccc(/C=C/c2cccc(OC(=O)c3cc(O)c(O)c(O)c3)c2)cc1)c1cc(O)c(O)c(O)c1`, the inhibition entry in assay [1] is “Active”. For the same molecule, the Ratio in assay [2] is 0.58.

Turning to `O=C(Oc1ccc(/C=C/c2ccc(OC(=O)c3cc(O)c(O)c(O)c3)cc2)cc1)c1cc(O)c(O)c(O)c1`, the inhibition result in assay [1] was “Active”. For the same molecule, the Ratio in assay [2] amounted to 1.04.

Source of the values: ChEMBL document CHEMBL4406830, “Galloyl esters of trans-stilbenes are inhibitors of FASN with anticancer activity on non-small cell lung cancer cells” (Eur J Med Chem, 2019).
